Measurements as given in article PMC9214341 (Acta Pharmaceutica Sinica. B, 2021).

Key:
[1] = tested on: CT26 cells; test: SRB cell proliferation assay, CT26; format: cell-based, murine; conditions: gradient concentrations, 72 h
[2] = tested on: tumor infiltrating immune cells; test: Flow cytometry analysis of tumor-infiltrating immune cells; format: in vivo, BALB/c mice; conditions: CT26 tumor-bearing mice, 16 mg/kg daily, 5 days
Method in brief: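 Tumor-bearing mice (n = 5) got vehicle or test compound. Tumors were cut up and digested in RPMI 1640 with 0.1% type IV collagenase and 0.01% DNase I at 37 °C for 45 min, passed through a 70 μm strainer, and red cells lysed. Cells were Fc-blocked on ice for 15 min and surface-stained on ice for 30 min. MDSCs were scored as a proportion of CD45⁺ cells (mean ± SEM).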

[3] = tested on: MC38 cells; test: SRB cell proliferation assay, MC38; format: cell-based, murine; conditions: gradient concentrations, 72 h

O=C(/C=C/c1cccnc1)NCCCCC1CCN(C(=O)c2ccccc2)CC1 [FK866]
cell growth sensitivity [1]: did not show the apparent growth dependency | infiltrating MDSCs in CT26 tumors [2]: did not affect | cell growth sensitivity [3]: did not show the apparent growth dependency
